Assay [1] deals with T1, Steroid 17-alpha-hydroxylase/17,20 lyase (Rattus norvegicus, UniProt P11715).
T1 sequence (P11715 whole entry): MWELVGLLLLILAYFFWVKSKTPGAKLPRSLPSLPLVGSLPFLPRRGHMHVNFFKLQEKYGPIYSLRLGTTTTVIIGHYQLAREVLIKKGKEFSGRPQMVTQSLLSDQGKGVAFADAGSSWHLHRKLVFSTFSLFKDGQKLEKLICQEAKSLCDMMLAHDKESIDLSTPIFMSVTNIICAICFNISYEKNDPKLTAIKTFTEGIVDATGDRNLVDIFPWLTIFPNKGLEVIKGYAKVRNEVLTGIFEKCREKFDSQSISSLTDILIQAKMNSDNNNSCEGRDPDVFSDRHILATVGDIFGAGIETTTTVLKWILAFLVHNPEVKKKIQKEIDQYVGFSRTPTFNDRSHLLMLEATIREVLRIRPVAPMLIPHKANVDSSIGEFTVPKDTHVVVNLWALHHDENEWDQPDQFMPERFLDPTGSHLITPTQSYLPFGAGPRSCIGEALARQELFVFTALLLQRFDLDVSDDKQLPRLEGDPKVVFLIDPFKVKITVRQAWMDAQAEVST
The experiment in a line: Inhibition of 17-alpha-hydroxylase/17,20 lyase from rat testes microsomal preparation. It counts as microsomes, Testis. In short, it runs like this:
(§1)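 Rat testis microsomes as enzyme source. The assay contained 1 μM [³H]progesterone, 250 μM NADPH, a glucose-6-phosphate/G6P dehydrogenase regenerating system, 1 mM MgCl₂, 0.1 mM EDTA and 0.1 mM DTT in 50 mM sodium phosphate at pH 7.4, with 5% ethanol vehicle. Incubation ran 10 min at 37 °C. Substrate, 17α-OH-progesterone and product were quantified, giving separate hydroxylase and lyase steps. Each point was run in triplicate at ≥3 concentrations, and IC50 was taken from a Dixon linear regression.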

Assay [2] concerns the target T1, Steroid 17-alpha-hydroxylase/17,20 lyase. In words: Percent inhibition of Steroid 17-alpha-hydroxylase/17,20 lyase of rat testes microsomes at 100 uM.
Assay [3] has as its target T2, Steroid 5-alpha-reductase (Rattus norvegicus, UniProt P24008+P31214).
T2 sequence (P24008 whole entry): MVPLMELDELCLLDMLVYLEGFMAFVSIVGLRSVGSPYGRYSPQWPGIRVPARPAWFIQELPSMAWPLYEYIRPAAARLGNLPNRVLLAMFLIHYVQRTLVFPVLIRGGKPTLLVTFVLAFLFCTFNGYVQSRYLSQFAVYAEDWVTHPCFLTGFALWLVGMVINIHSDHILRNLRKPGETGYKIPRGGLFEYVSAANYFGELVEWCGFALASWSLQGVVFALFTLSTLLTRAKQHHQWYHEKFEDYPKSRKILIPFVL
T2 sequence (P31214 whole entry): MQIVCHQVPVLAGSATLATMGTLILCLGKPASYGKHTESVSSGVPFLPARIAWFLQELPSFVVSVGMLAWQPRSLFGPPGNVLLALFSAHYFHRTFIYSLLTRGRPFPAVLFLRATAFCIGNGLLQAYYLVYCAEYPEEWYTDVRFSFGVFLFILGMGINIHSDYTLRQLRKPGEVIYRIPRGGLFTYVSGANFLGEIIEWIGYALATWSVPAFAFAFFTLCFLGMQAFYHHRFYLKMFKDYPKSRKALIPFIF
The experiment in a line: Inhibition of rat testosterone-5 alpha-reductase activity at pH 6.6 from rat. It is filed as protein assay. The method in brief: (§2)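 Crude nuclear fraction (ca. 1.5 mg) from adult Wistar rat ventral prostate, in 50 mM potassium phosphate. The substrate was 5 μM testosterone with 4-[¹⁴C]testosterone, plus 1 mM NADPH and 1 mM DTT. Incubation ran 30 min at 37 °C and was stopped with ethyl acetate/HgCl₂. [¹⁴C]DHT was measured by TLC radioscan. Inhibitors were added in 2% DMSO at 1, 2, 5, 10 and 20 μM, with assays in duplicate.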

Assay [4] deals with T2, Steroid 5-alpha-reductase. The experiment in a line: Inhibition of Testosterone-5 alpha-reductase activity at pH 7.4 from rat. It counts as protein assay. In short, it runs like this: as §2
Assay [5] concerns the target T1, Steroid 17-alpha-hydroxylase/17,20 lyase. The experiment in a line: Inhibition of Steroid 17-alpha-hydroxylase/17,20 lyase from rat testes microsomal preparation. The method in brief: as §1
Assay [6] shares this target. In words: Percent inhibition of Steroid 17-alpha-hydroxylase/17,20 lyase from rat testes microsomes at 100 uM.
Assay [7] deals with T2, Steroid 5-alpha-reductase. The experiment in a line: Binding constant of Testosterone-5 alpha-reductase activity at pH 7.4. It counts as protein assay.
Assay [8] addresses T1, Steroid 17-alpha-hydroxylase/17,20 lyase. In words: Percent inhibition of 17-alpha-hydroxylase/17,20 lyase of rat testes microsomes at 100 uM.
Assay [9] has as its target T2, Steroid 5-alpha-reductase. The experiment in a line: Inhibition of Testosterone-5 alpha-reductase activity at pH 7.4 from rat; B = no inhibition at the highest concentration tested (20 uM). It is filed as protein assay. The method in brief:
as §2

The target in assay [10] is T2, Steroid 5-alpha-reductase. In words: Inhibition of Testosterone-5 alpha-reductase activity at pH 6.6 from rat; B = no inhibition at the highest concentration tested (20 uM). It counts as protein assay. The method in brief:
as §2

By IC50 is commonly meant the concentration that inhibits the measured activity by half. The low end stands for greater potency in that assay, the high end for weaker potency in that assay. A word on the inhibition: it is the percentage by which the read-out fell short of the control. Higher therefore signals strong suppression. What is called Ki is a dissociation constant, usually derived from enzyme kinetics or from competition with a known ligand. High values mean lower affinity, low ones higher affinity.

For `Oc1c(F)c(F)c(/N=N/c2c(F)c(F)c(F)c(F)c2F)c(F)c1F`, the half-maximal inhibitory concentration (IC50) in assay [1] was 30 µM; in [3], 2 µM; in assay [4], 14 µM; in [5] it was 33 µM. The inhibition at 100 µM in [2] is 76%; in [6], 71%. Further, in [7], the inhibitory constant (Ki) was determined as 10 µM.
With `Fc1c(F)c(F)c2c(c1F)N=Nc1c(F)c(F)c(F)c(F)c1O2`, the IC50 came to 50 µM in assay [1] and 15 µM in [5]. In addition, the inhibition at 100 µM in assay [8] came to 67%; in assay [6], 88%.
`Oc1c(F)c(F)c(/N=N/c2c(F)c(F)c(O)c(F)c2F)c(F)c1F`: the inhibition at 100 µM came to 15% in assay [8] and 14% in assay [6]. Moreover, the results for the IC50 in assay [3] and in assay [4] were 0.79 µM and 5 µM, respectively. The Ki in [7] is 4 µM.
Turning to `Oc1ccc(/N=N/c2ccccc2)cc1`, the inhibition at 100 µM came out at 6% in assay [8] and 0% in assay [6]. Also, the IC50 result in [9] is on record as “No inhibition”.
Regarding `Oc1c(F)c(F)c(F)c(F)c1/N=N/c1c(F)c(F)c(F)c(F)c1F`, the IC50 was 63 µM in assay [1], “No inhibition” in assay [10] and 16 µM in assay [5]. The inhibition at 100 µM in [8] was determined as 62%; in assay [6], 83%.
For the compound `Fc1c(F)c(F)c(/N=N/c2c(F)c(F)c(F)c(F)c2F)c(F)c1F`, the inhibition at 100 µM was 4% in assay [8] and 0% in assay [6]. For the same compound, in assay [9], the IC50 result is “No inhibition”.
The like results for `c1ccc(/N=N/c2ccccc2)cc1` [AZOBENZENE] were, in that order, 0%, 0% and “No inhibition”.
For the compound `CC(=O)N1CCN(c2ccc(OCC3COC(Cn4ccnc4)(c4ccc(Cl)cc4Cl)O3)cc2)CC1` (stereo unspecified) [KETOCONAZOLE], the IC50 in [1] came out at 6 µM; in [5], 11 µM. For the same compound, the inhibition at 100 µM in assay [8] came out at 62%; in assay [6] it was 48%.
For `CC(=O)[C@H]1CC[C@H]2[C@@H]3CCC4=CC(=O)CC[C@]4(C)[C@H]3CC[C@]12C` [PROGESTERONE], the IC50 was determined as 1.6 µM in assay [3] and 2.6 µM in assay [4].

For the origin of these results see ChEMBL document CHEMBL1124902, “Hydroxyperfluoroazobenzenes: novel inhibitors of enzymes of androgen biosynthesis” (J Med Chem, 1990).
